Published values pooled from the literature.
Protocols differ between the studies behind these lines.
Target: Mitogen-activated protein kinase kinase kinase kinase 4 (MAP4K4, Homo sapiens, UniProt O95819)

SMILES	effect on	mode	technique	concentration	measurement	value
Nc1nc(Nc2ccc(S(N)(=O)=O)cc2)nn1C(=O)c1c(F)cccc1F	cell-free assay	–	–	0.5 µM	remaining signal	83.8%
Cc1c(NC(=O)c2cc(C(N)=O)nc3cc(F)ccc23)c(C(F)(F)F)nn1Cc1ccc(C(C)(C)C)cc1	cell-free assay	–	competition with immobilised ligand	1 µM	remaining binding	76%
CC(C)(O)[C@H]1CC[C@H](Nc2ccc3ncc(-c4cccc(C(F)(F)F)c4)n3n2)CC1	enzyme activity	inhibitor	–	1 µM	remaining activity	90.6%
CC(C)CC(=O)N1CCc2nc(-c3ccc(Br)cc3)nc(N(C)Cc3ccccc3)c2C1	cell-free assay	–	competition with immobilised ligand	0.1 µM	remaining binding	84%
O=C(Nc1cnn(-c2csc(C(=O)NC3COC3)c2)c1)Nc1c(F)cccc1Cl	enzyme activity	inhibitor	–	5 µM	remaining activity	90.4%
CC(C)(C)c1nc(-c2cccc(NS(=O)(=O)c3c(F)cccc3F)c2F)c(-c2ccnc(N)n2)s1	enzyme activity	inhibitor	radiometric	1 µM	remaining activity	95%
Oc1cccc(-c2nc(N3CCOCC3)c3oc4ncccc4c3n2)c1	cell-free assay	–	–	0.5 µM	remaining signal	91.4%
COc1cc(Cl)c(C(=O)N[C@@H](CN[C@H]2CC[C@@H](N)CC2)Cc2ccc(C#N)cc2)cc1-c1ccc(CN[C@H](C)c2ccc(C)cc2)o1	enzyme activity	inhibitor	–	1 µM	remaining activity	96%
CSc1nc(C)c(-c2ccnc(Nc3ccc(N4CCOCC4)cc3)c2)[nH]1	enzyme activity	inhibitor	–	10 µM	inhibition	77.9%
CCCCN(CCCC)C(=O)CN1C[C@@H](c2cc(OC)c3c(c2)OCO3)[C@H](C(=O)O)[C@H]1CC(C)(C)CCC	cell-free assay	–	competition with immobilised ligand	1 µM	remaining binding	88.9%
Cc1ccc(C(=O)Nc2ccc(CN3CCN(C)CC3)c(C(F)(F)F)c2)cc1C#Cc1cnc2cccnn12	enzyme activity	inhibitor	–	23.5 nM	remaining activity	27%
COc1cc2ncnc(Nc3ccc(Oc4ccccc4)cc3C)c2cc1OC	enzyme activity	inhibitor	–	1 µM	inhibition	6%
CO[C@@H](C)c1c(Nc2ccc([C@@H](N(C)C(=O)C3CCS(=O)(=O)CC3)C(F)(F)F)cc2)cnc2cc(Cl)nn12	cell-free assay	–	competition with immobilised ligand	1 µM	remaining binding	100%
CS(=O)(=O)CCNCc1ccc(-c2ccc3ncnc(Nc4ccc(OCc5cccc(F)c5)c(Cl)c4)c3c2)o1	cell-free assay	–	–	0.5 µM	remaining signal	111%
O=C(NC[C@@H]1[C@H]2CN(C(=O)OCc3cc(C(F)(F)F)cc(C(F)(F)F)c3)C[C@@H]12)c1ccc2[nH]nnc2c1	cell-free assay	–	competition with immobilised ligand	1 µM	remaining binding	100%
N#CCCc1ccc2c(c1)-c1[nH]c3ccc([N+](=O)[O-])cc3c1CC(=O)N2	cell-free assay	–	–	0.5 µM	remaining signal	6.82%
CN1CC(Oc2cnc(C#N)cc2-c2ccn3nc(NC(=O)C4CC4)cc3c2)C1	enzyme activity	inhibitor	–	1 µM	inhibition	13%
